Values after ≈ are worked out from the molar mass of the structure shown. Peptide text beside a SMILES is read from it.
Legend:
Escherichia coli = experiment: Compound tested for in vitro susceptibility against ATCC strain 25922 of Escherichia coli; format: functional; details: ATCC25922
Summary of the method: (§1)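 Microbroth dilution in Tryptic Soy Broth; inoculum 5×10^5 CFU/mL; plates incubated at 37 °C for 18-20 h; value reported as minimal inhibitory concentration (µg/mL).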

Enterobacter cloacae [1] = experiment: Compound tested for the antimicrobial activity against Enterobacter cloacae; format: functional; summary of the method: as §1
Enterobacter cloacae [2] = experiment: Compound tested for the antimicrobial activity against Enterobacter cloacae ROS; format: functional
Summary of the method: (§2)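 MIC by microbroth dilution in Tryptic Soy Broth; inoculum 5×10^5 CFU/mL; plates incubated 18-20 h at 37 °C; assay pH approximately 7.4.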

[3] = Hemolytic activity towards human erythrocytes is evaluated for magainin 2 at peptide concentration of 100 µg/mL; format: functional
Summary of the method: (§3)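 Washed human erythrocytes from healthy volunteers (3 mL packed cells, PBS pH 7.4 washes, diluted to 20 mL) exposed to peptide in PBS at 25-200 µg/mL, 30 min at 37 °C; supernatant absorbance at 576 nm after centrifugation; 0.1% Triton X-100 taken as 100% hemolysis; duplicates.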

[4] = Hemolytic activity towards human erythrocytes is evaluated for magainin 2 at peptide concentration of 200 µg/mL; format: functional; summary of the method: as §3
[5] = Hemolytic activity towards human erythrocytes is evaluated for magainin 2 at peptide concentration of 25 ug/mL; format: functional; summary of the method: as §3
[6] = Hemolytic activity towards human erythrocytes is evaluated for magainin 2 at peptide concentration of 50 µg/mL; format: functional; summary of the method: as §3
Klebsiella pneumoniae = experiment: Compound tested for the antimicrobial activity against Klebsiella pneumoniae; format: functional; summary of the method: as §2
Pseudomonas aeruginosa [7] = experiment: Compound tested for the antimicrobial activity against Pseudomonas aeruginosa strain 8; format: functional; summary of the method: as §1
Pseudomonas aeruginosa [8] = experiment: Compound tested for the antimicrobial activity against Pseudomonas aeruginosa strain 9; format: functional; summary of the method: as §1
Pseudomonas aeruginosa [9] = experiment: Compound tested for the antimicrobial activity against Pseudomonas aeruginosa strain ATCC 25916; format: functional; summary of the method: as §1
Proteus mirabilis = experiment: Compound tested for the antimicrobial activity against Proteus mirabilis; format: functional; summary of the method: as §1
Pseudomonas aeruginosa [10] = experiment: Compound tested for in vitro susceptibility against ATCC strain 27853 of Pseudomonas aeruginosa; format: functional; details: ATCC 27853; summary of the method: as §1
Pseudomonas aeruginosa [11] = experiment: Compound tested for the antimicrobial activity against Pseudomonas aeruginosa strain 1; format: functional; summary of the method: as §1
Pseudomonas aeruginosa [12] = experiment: Compound tested for the antimicrobial activity against Pseudomonas aeruginosa strain 10; format: functional; summary of the method: as §1
Pseudomonas aeruginosa [13] = experiment: Compound tested for the antimicrobial activity against Pseudomonas aeruginosa strain 11; format: functional; summary of the method: as §1
Pseudomonas aeruginosa [14] = experiment: Compound tested for the antimicrobial activity against Pseudomonas aeruginosa strain 2; format: functional; summary of the method: as §1
Pseudomonas aeruginosa [15] = experiment: Compound tested for the antimicrobial activity against Pseudomonas aeruginosa strain 3; format: functional; summary of the method: as §1
Pseudomonas aeruginosa [16] = experiment: Compound tested for the antimicrobial activity against Pseudomonas aeruginosa strain 4; format: functional; summary of the method: as §1
Pseudomonas aeruginosa [17] = experiment: Compound tested for the antimicrobial activity against Pseudomonas aeruginosa strain 5; format: functional; summary of the method: as §1
Pseudomonas aeruginosa [18] = experiment: Compound tested for the antimicrobial activity against Pseudomonas aeruginosa strain 6; format: functional; summary of the method: as §1
Pseudomonas aeruginosa [19] = experiment: Compound tested for the antimicrobial activity against Pseudomonas aeruginosa strain 7; format: functional; summary of the method: as §1
[20] = test system: Salmonella enterica subsp. enterica serovar Anatum; experiment: Compound tested for the antimicrobial activity against S. a natum; format: functional, salmoneila onotum; summary of the method: as §1
Staphylococcus aureus [21] = experiment: Compound tested for the activity against Staphylococcus aureus strain 4; format: functional; summary of the method: as §1
Staphylococcus aureus [22] = experiment: Compound tested for the activity against Staphylococcus aureus strain 5; format: functional; summary of the method: as §1
Staphylococcus aureus [23] = experiment: Compound tested for the activity against Staphylococcus aureus strain 6; format: functional; summary of the method: as §1
Staphylococcus aureus [24] = experiment: Compound tested for the activity against Staphylococcus aureus strain 7; format: functional; summary of the method: as §1
Staphylococcus aureus [25] = experiment: Compound tested for the activity against Staphylococcus aureus strain 8; format: functional; summary of the method: as §1
Staphylococcus aureus [26] = experiment: Compound tested for the activity against Staphylococcus aureus strain 9; format: functional; summary of the method: as §1
Staphylococcus aureus [27] = experiment: Compound tested for the activity against Staphylococcus aureus strain ATCC 28953; format: functional; summary of the method: as §1
Shigella flexneri = experiment: Compound tested for the antimicrobial activity against Shigella flexneri; format: functional; summary of the method: as §2
Staphylococcus aureus [28] = experiment: Compound tested for the activity against Staphylococcus aureus strain 1; format: functional; summary of the method: as §1
Staphylococcus aureus [29] = experiment: Compound tested for the activity against Staphylococcus aureus strain 10; format: functional; summary of the method: as §1
Staphylococcus aureus [30] = experiment: Compound tested for the activity against Staphylococcus aureus strain 11; format: functional; summary of the method: as §1
Staphylococcus aureus [31] = experiment: Compound tested for the activity against Staphylococcus aureus strain 2; format: functional; summary of the method: as §1
Staphylococcus aureus [32] = experiment: Compound tested for the activity against Staphylococcus aureus strain 3; format: functional; summary of the method: as §1
[33] = test system: Acinetobacter calcoaceticus subsp. anitratus; experiment: Compound tested for the antimicrobial activity against Acinetobacter anitratus; format: functional, aeinetobacter anitrotap; summary of the method: as §2
Staphylococcus aureus [34] = experiment: Compound tested for in vitro susceptibility against ATCC strain 29213 of Staphylococcus aureus; format: functional; summary of the method: as §1

MIC (Escherichia coli) [µg/mL]	MIC (Enterobacter cloacae [1]) [µg/mL]	MIC (Enterobacter cloacae [2]) [µg/mL]	MIC (Klebsiella pneumoniae) [µg/mL]	MIC (Pseudomonas aeruginosa [7]) [µg/mL]	MIC (Pseudomonas aeruginosa [8]) [µg/mL]	MIC (Pseudomonas aeruginosa [9]) [µg/mL]	MIC (Proteus mirabilis) [µg/mL]	MIC (Pseudomonas aeruginosa [10]) [µg/mL]	MIC (Pseudomonas aeruginosa [11]) [µg/mL]	MIC (Pseudomonas aeruginosa [12]) [µg/mL]	MIC (Pseudomonas aeruginosa [13]) [µg/mL]	MIC (Pseudomonas aeruginosa [14]) [µg/mL]	MIC (Pseudomonas aeruginosa [15]) [µg/mL]	MIC (Pseudomonas aeruginosa [16]) [µg/mL]	MIC (Pseudomonas aeruginosa [17]) [µg/mL]	Compound	Hemolysis [3] [%]	Hemolysis [4] [%]	Hemolysis [5] [%]	Hemolysis [6] [%]	also measured
6.25 (≈ 2.88 µM)	6.25 (≈ 2.88 µM)	12.5 (≈ 5.76 µM)	12.5 (≈ 5.76 µM)	12.5 (≈ 5.76 µM)	> 100	3.12 (≈ 1.44 µM)	> 100	12.5 (≈ 5.76 µM)	6.25 (≈ 2.88 µM)	50 (≈ 23 µM)	25 (≈ 11.5 µM)	12.5 (≈ 5.76 µM)	6.25 (≈ 2.88 µM)	12.5 (≈ 5.76 µM)	12.5 (≈ 5.76 µM)	CC(C)C[C@H](NC(=O)[C@H](CCCCN)NC(=O)[C@H](CC(C)C)NC(=O)[C@H](Cc1ccccc1)NC(=O)[C@H](CCCCN)NC(=O)[C@H](CCCCN)NC(=O)[C@H](C)NC(=O)[C@H](Cc1ccccc1)NC(=O)[C@H](CCCCN)NC(=O)[C@H](CCCCN)NC(=O)[C@H](Cc1ccccc1)NC(=O)[C@H](CC(C)C)NC(=O)[C@@H](N)CCCCN)C(=O)N[C@@H](Cc1ccccc1)C(=O)N[C@@H](CCCCN)C(=O)N[C@@H](C)C(=O)N[C@@H](Cc1c[nH]c2ccccc12)C(=O)O (H-KLFKKFAKKFLKLFKAW-OH)	26	40	5	15	MIC (Pseudomonas aeruginosa [18]): 25 µg/mL (≈ 11.5 µM); MIC (Pseudomonas aeruginosa [19]): 6.25 µg/mL (≈ 2.88 µM); MIC [20]: 12.5 µg/mL (≈ 5.76 µM); MIC (Staphylococcus aureus [21]): 25 µg/mL (≈ 11.5 µM); MIC (Staphylococcus aureus [22]): 50 µg/mL (≈ 23 µM); MIC (Staphylococcus aureus [23]): 25 µg/mL (≈ 11.5 µM); MIC (Staphylococcus aureus [24]): 25 µg/mL (≈ 11.5 µM); MIC (Staphylococcus aureus [25]): 25 µg/mL (≈ 11.5 µM); MIC (Staphylococcus aureus [26]): 50 µg/mL (≈ 23 µM); MIC (Staphylococcus aureus [27]): 25 µg/mL (≈ 11.5 µM); MIC (Shigella flexneri): 3.12 µg/mL (≈ 1.44 µM); MIC (Staphylococcus aureus [28]): 3.12 µg/mL (≈ 1.44 µM); MIC (Staphylococcus aureus [29]): 25 µg/mL (≈ 11.5 µM); MIC (Staphylococcus aureus [30]): 25 µg/mL (≈ 11.5 µM); MIC (Staphylococcus aureus [31]): 25 µg/mL (≈ 11.5 µM); MIC (Staphylococcus aureus [32]): 25 µg/mL (≈ 11.5 µM); MIC [33]: 6.25 µg/mL (≈ 2.88 µM)
6.25 (≈ 2.68 µM)	< 0.39	25 (≈ 10.7 µM)	12.5 (≈ 5.37 µM)	12.5 (≈ 5.37 µM)	> 100	3.12 (≈ 1.34 µM)	> 100	3.12 (≈ 1.34 µM)	6.25 (≈ 2.68 µM)	25 (≈ 10.7 µM)	> 100	3.12 (≈ 1.34 µM)	12.5 (≈ 5.37 µM)	12.5 (≈ 5.37 µM)	12.5 (≈ 5.37 µM)	CC(C)C[C@H](NC(=O)[C@H](CCCCN)NC(=O)[C@H](CC(C)C)NC(=O)[C@H](Cc1c[nH]c2ccccc12)NC(=O)[C@H](CCCCN)NC(=O)[C@H](CCCCN)NC(=O)[C@H](C)NC(=O)[C@H](Cc1c[nH]c2ccccc12)NC(=O)[C@H](CCCCN)NC(=O)[C@H](CCCCN)NC(=O)[C@H](Cc1c[nH]c2ccccc12)NC(=O)[C@H](CC(C)C)NC(=O)[C@@H](N)CCCCN)C(=O)N[C@@H](Cc1c[nH]c2ccccc12)C(=O)N[C@@H](CCCCN)C(=O)N[C@@H](C)C(=O)N[C@@H](Cc1c[nH]c2ccccc12)C(=O)O (H-KLWKKWAKKWLKLWKAW-OH)	31	55	10	18	MIC (Pseudomonas aeruginosa [18]): > 100 µg/mL; MIC (Pseudomonas aeruginosa [19]): 12.5 µg/mL (≈ 5.37 µM); MIC [20]: 12.5 µg/mL (≈ 5.37 µM); MIC (Staphylococcus aureus [21]): 12.5 µg/mL (≈ 5.37 µM); MIC (Staphylococcus aureus [22]): 12.5 µg/mL (≈ 5.37 µM); MIC (Staphylococcus aureus [23]): 12.5 µg/mL (≈ 5.37 µM); MIC (Staphylococcus aureus [24]): 25 µg/mL (≈ 10.7 µM); MIC (Staphylococcus aureus [25]): 25 µg/mL (≈ 10.7 µM); MIC (Staphylococcus aureus [26]): 25 µg/mL (≈ 10.7 µM); MIC (Staphylococcus aureus [27]): 25 µg/mL (≈ 10.7 µM); MIC (Staphylococcus aureus [34]): 50 µg/mL (≈ 21.5 µM); MIC (Shigella flexneri): 3.12 µg/mL (≈ 1.34 µM); MIC (Staphylococcus aureus [28]): 12.5 µg/mL (≈ 5.37 µM); MIC (Staphylococcus aureus [29]): 25 µg/mL (≈ 10.7 µM); MIC (Staphylococcus aureus [30]): 25 µg/mL (≈ 10.7 µM); MIC (Staphylococcus aureus [31]): 6.25 µg/mL (≈ 2.68 µM); MIC (Staphylococcus aureus [32]): 25 µg/mL (≈ 10.7 µM); MIC [33]: 3.12 µg/mL (≈ 1.34 µM)

Compound	MIC (Escherichia coli) [µg/mL]	MIC (Enterobacter cloacae [1]) [µg/mL]	MIC (Enterobacter cloacae [2]) [µg/mL]	MIC (Klebsiella pneumoniae) [µg/mL]	MIC (Pseudomonas aeruginosa [7]) [µg/mL]	MIC (Pseudomonas aeruginosa [8]) [µg/mL]	MIC (Pseudomonas aeruginosa [9]) [µg/mL]	MIC (Proteus mirabilis) [µg/mL]	MIC (Pseudomonas aeruginosa [10]) [µg/mL]	MIC (Pseudomonas aeruginosa [11]) [µg/mL]	MIC (Pseudomonas aeruginosa [12]) [µg/mL]	MIC (Pseudomonas aeruginosa [13]) [µg/mL]	MIC (Pseudomonas aeruginosa [14]) [µg/mL]	MIC (Pseudomonas aeruginosa [15]) [µg/mL]	MIC (Pseudomonas aeruginosa [16]) [µg/mL]	MIC (Pseudomonas aeruginosa [17]) [µg/mL]	Hemolysis [3] [%]	Hemolysis [4] [%]	Hemolysis [5] [%]	Hemolysis [6] [%]	also measured
CC(C)C[C@H](NC(=O)[C@H](CCCCN)NC(=O)[C@H](CCCCN)NC(=O)[C@H](Cc1c[nH]c2ccccc12)NC(=O)[C@@H](N)CCCCN)C(=O)N[C@@H](C)C(=O)N[C@@H](CCCCN)C(=O)N[C@@H](CCCCN)C(=O)N[C@@H](Cc1c[nH]c2ccccc12)C(=O)O (H-KWKKLAKKW-OH)	25 (≈ 20.6 µM)								12.5 (≈ 10.3 µM)								0	0	0	0	MIC (Staphylococcus aureus [34]): 25 µg/mL (≈ 20.6 µM)
